# Calls of active or inactive are those of the source. The calls are words filed in the database; no cut-off is given here.
# How the values were obtained:
# [1] = biological target: T1, von Hippel-Lindau disease tumor suppressor/Tyrosine-protein phosphatase non-receptor type 11 (Homo sapiens, UniProt Q06124+P40337); assay: Protac activity at VHL1/SHP2 in human KYSE520 cells assessed as induction of SHP2 degradation at 0.1 uM measured after 6 hrs by Western blot analysis relative to control; format: cell-based
# In short: (§1)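 KYSE520 cells in RPMI 1640 + 10% FBS, 37 °C, 5% CO2, were exposed to degrader for 6 h. SHP2 was measured by Western blot and densitometry, with background-subtracted band normalized to net GAPDH band. Values are the average of three independent experiments.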
# Target sequence in this assay (P40337 whole entry partner, one chain of several): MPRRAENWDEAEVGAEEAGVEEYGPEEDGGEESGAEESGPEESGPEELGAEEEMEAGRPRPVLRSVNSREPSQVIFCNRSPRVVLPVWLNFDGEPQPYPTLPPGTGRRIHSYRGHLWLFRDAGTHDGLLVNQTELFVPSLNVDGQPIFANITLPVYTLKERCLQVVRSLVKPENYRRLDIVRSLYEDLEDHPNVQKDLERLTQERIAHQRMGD
# [2] = biological target: T1, von Hippel-Lindau disease tumor suppressor/Tyrosine-protein phosphatase non-receptor type 11; assay: Protac activity at VHL1/SHP2 in human KYSE520 cells assessed as induction of SHP2 degradation at 1 uM measured after 6 hrs by Western blot analysis relative to control; format: cell-based; in short: as §1
# Target sequence in this assay (P40337 whole entry partner, one chain of several): as above
# [3] = biological target: T1, von Hippel-Lindau disease tumor suppressor/Tyrosine-protein phosphatase non-receptor type 11; assay: Protac activity at VHL1/SHP2 in human MV4-11 cells assessed as induction of SHP2 degradation at 0.1 uM measured after 24 hrs by Western blot analysis relative to control; format: cell-based
# In short: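 MV4;11 cells in IMDM + 10% FBS were exposed to degrader for 24 h. SHP2 was quantified by Western blot densitometry, with background-subtracted band divided by net GAPDH loading-control band. Average of three independent experiments.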
# Target sequence in this assay (P40337 whole entry partner, one chain of several): as above
# [4] = Aqueous solubility of the compound; format: physicochemical; conditions: buffer
# [5] = biological target: T1, von Hippel-Lindau disease tumor suppressor/Tyrosine-protein phosphatase non-receptor type 11; assay: Protac activity at VHL1/SHP2 in human KYSE520 cells assessed as induction of SHP2 degradation measured after 12 hrs by Western blot analysis; format: cell-based
# In short: (§2)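 Dose–response: KYSE520 (RPMI 1640) or MV4;11 (IMDM) cells, with 10% FBS, were treated across a concentration range for 12 h. SHP2 was measured by Western blot and densitometry, normalized to GAPDH band density.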
# [6] = biological target: T1, von Hippel-Lindau disease tumor suppressor/Tyrosine-protein phosphatase non-receptor type 11; assay: Protac activity at VHL1/SHP2 in human MV4-11 cells assessed as induction of SHP2 degradation measured after 12 hrs by Western blot analysis; format: cell-based; in short: as §2
# [7] = biological target: T1, von Hippel-Lindau disease tumor suppressor/Tyrosine-protein phosphatase non-receptor type 11; assay: Protac activity at VHL1/SHP2 in human KYSE520 cells assessed as induction of SHP2 degradation at 100 nM measured within 4 hrs by Western blot analysis; format: cell-based
# In short: (§3)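 Kinetics: cells were seeded overnight in 6-well plates, then given degrader at 100 nM for 2, 4, 8, 12 and 24 h. Harvested cells were lysed in RIPA with protease/phosphatase inhibitors and SHP2 was read by Western blot against GAPDH loading control. KYSE520 were grown in RPMI 1640 and MV4;11 in IMDM, both with 10% FBS.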
# Target sequence in this assay (P40337 whole entry partner, one chain of several): as above
# [8] = biological target: T1, von Hippel-Lindau disease tumor suppressor/Tyrosine-protein phosphatase non-receptor type 11; assay: Protac activity at VHL1/SHP2 in human KYSE520 cells assessed as induction of SHP2 degradation at 100 nM measured after 8 hrs by Western blot analysis relative to control; format: cell-based; in short: as §3
# Target sequence in this assay (P40337 whole entry partner, one chain of several): as above
# [9] = biological target: T1, von Hippel-Lindau disease tumor suppressor/Tyrosine-protein phosphatase non-receptor type 11; assay: Protac activity at VHL1/SHP2 in human MV4-11 cells assessed as induction of SHP2 degradation at 100 nM measured after 4 to 8 hrs by Western blot analysis; format: cell-based; in short: as §3
# Target sequence in this assay (P40337 whole entry partner, one chain of several): as above
# [10] = biological target: T1, von Hippel-Lindau disease tumor suppressor/Tyrosine-protein phosphatase non-receptor type 11; assay: Protac activity at VHL1/SHP2 in human KYSE520 cells assessed as induction of SHP2 degradation at 0.1 uM measured after 3 hrs in presence of VHL-1 ligand by Western blot analysis; format: cell-based
# In short: (§4)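 KYSE520 cells in RPMI 1640 + 10% FBS were pretreated 1 h with VHL-1 ligand (10 μM), SHP2 inhibitor (10 μM), MLN4924 (0.5 μM) or MG132, then given degrader at 0.1 μM for 3 h. Cells were lysed in RIPA with protease/phosphatase inhibitors and run on 4–12% SDS–PAGE/PVDF Western blot for SHP2, with GAPDH as loading control.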
# [11] = biological target: T1, von Hippel-Lindau disease tumor suppressor/Tyrosine-protein phosphatase non-receptor type 11; assay: Protac activity at VHL1/SHP2 in human KYSE520 cells assessed as induction of SHP2 degradation at 0.1 uM measured after 3 hrs in presence of SHP2 inhibitor by Western blot analysis; format: cell-based; in short: as §4
# [12] = biological target: T1, von Hippel-Lindau disease tumor suppressor/Tyrosine-protein phosphatase non-receptor type 11; assay: Protac activity at VHL1/SHP2 in human KYSE520 cells assessed as induction of SHP2 degradation at 0.1 uM measured after 3 hrs in presence of E1 inhibitor MLN4924 by Western blot analysis; format: cell-based; in short: as §4
# [13] = biological target: T1, von Hippel-Lindau disease tumor suppressor/Tyrosine-protein phosphatase non-receptor type 11; assay: Protac activity at VHL1/SHP2 in human KYSE520 cells assessed as induction of SHP2 degradation at 0.1 uM measured after 3 hrs in presence of proteasome inhibitor MG132 by Western blot analysis; format: cell-based; in short: as §4
# [14] = biological target: T1, von Hippel-Lindau disease tumor suppressor/Tyrosine-protein phosphatase non-receptor type 11; assay: Protac activity at VHL1/SHP2 in human KYSE520 cells assessed as reduction in ERK phosphorylation measured after 48 hrs by Western blot analysis; format: cell-based
# [15] = biological target: T1, von Hippel-Lindau disease tumor suppressor/Tyrosine-protein phosphatase non-receptor type 11; assay: Protac activity at VHL1/SHP2 in human MV4-11 cells assessed as reduction in ERK phosphorylation measured after 48 hrs by Western blot analysis; format: cell-based
# [16] = biological target: T1, von Hippel-Lindau disease tumor suppressor/Tyrosine-protein phosphatase non-receptor type 11; assay: Protac activity at VHL1/SHP2 in human KYSE520 cells assessed as reduction in ERK phosphorylation at 100 nM measured after 48 hrs by Western blot analysis; format: cell-based
# [17] = biological target: T1, von Hippel-Lindau disease tumor suppressor/Tyrosine-protein phosphatase non-receptor type 11; assay: Protac activity at VHL1/SHP2 in human MV4-11 cells assessed as reduction in ERK phosphorylation at 100 nM measured after 48 hrs by Western blot analysis relative to control; format: cell-based; set-up: scale not given: the % may be the effect or the level left
# [18] = biological target: T2, Tyrosine-protein phosphatase non-receptor type 11 (Homo sapiens) (UniProt Q06124); assay: Inhibition of SHP2 in human MV4-11 cells assessed as reduction in ERK phosphorylation at >3000 nM measured after 48 hrs by Western blot analysis relative to control; format: cell-based
# T2 sequence (whole entry): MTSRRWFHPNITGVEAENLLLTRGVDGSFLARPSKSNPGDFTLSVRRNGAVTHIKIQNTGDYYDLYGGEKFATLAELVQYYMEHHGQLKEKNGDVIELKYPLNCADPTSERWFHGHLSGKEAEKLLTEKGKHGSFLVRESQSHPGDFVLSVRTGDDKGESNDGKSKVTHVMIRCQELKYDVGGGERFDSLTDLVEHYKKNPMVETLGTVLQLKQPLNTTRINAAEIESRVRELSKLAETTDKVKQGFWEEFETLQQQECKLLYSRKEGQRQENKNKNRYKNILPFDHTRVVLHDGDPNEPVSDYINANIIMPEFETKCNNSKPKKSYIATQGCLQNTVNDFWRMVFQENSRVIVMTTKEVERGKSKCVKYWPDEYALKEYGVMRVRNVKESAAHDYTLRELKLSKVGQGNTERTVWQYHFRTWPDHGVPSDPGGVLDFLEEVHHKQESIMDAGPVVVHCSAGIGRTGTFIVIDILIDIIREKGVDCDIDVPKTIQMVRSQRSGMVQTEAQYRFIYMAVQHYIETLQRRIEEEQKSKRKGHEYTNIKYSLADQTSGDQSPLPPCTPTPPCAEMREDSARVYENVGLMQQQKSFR
# KYSE-520 cell line [19] = assay: Growth inhibition of human KYSE520 cells measured after 4 days by WST8 assay; conditions: KYSE-520, 96 h
# MV4-11 [20] = assay: Growth inhibition of human MV4-11 cells measured after 4 days by WST8 assay; conditions: MV4-11, 96 h
# KYSE-520 cell line [21] = assay: Potency index, ratio of SHP099 IC50 to test compound IC50 for growth inhibition of human KYSE520 cells; format: functional
# MV4-11 [22] = assay: Potency index, ratio of SHP099 IC50 to test compound IC50 for growth inhibition of human MV4-11 cells; format: functional
smiles,measurement,setting,value
"Cc1ncsc1-c1ccc([C@H](C)NC(=O)[C@@H]2C[C@@H](O)CN2C(=O)[C@@H](NC(=O)CCCCCCCCN2CCN(C(=O)CCC(=O)Nc3cccc(Sc4ncc(N5CCC(C)(N)CC5)nc4N)c3Cl)CC2)C(C)(C)C)cc1 (single isomer, unassigned)",Activity,[1],> 95%
same,Activity,[2],> 95%
same,Activity,[3],> 95%
same,solubility,[4],Soluble
same,Activity,[5],Dose-dependent effect
same,DC50,[5],6 nM
same,Activity,[6],Dose-dependent effect
same,DC50,[6],2.6 nM
same,Activity,[7],Active
same,Activity,[8],100%
same,Activity,[9],Active
same,Activity,[10],inactive
same,Activity,[11],inactive
same,Activity,[12],inactive
same,Activity,[13],inactive
same,Activity,[14],Dose-dependent effect
same,Activity,[15],Dose-dependent effect
same,Activity,[16],Active
same,Activity,[17],100%
same,inhibition,[18],100%
same,IC50,KYSE-520 cell line [19],660 nM
same,IC50,MV4-11 [20],9.9 nM
same,Ratio IC50,KYSE-520 cell line [21],28
same,Ratio IC50,MV4-11 [22],100
